Laboratory results published in paper PMC10826612 (Food Chemistry: X, 2024).

Columns and labels:
tyrosinase (TYR) [1] = molecular target: T1, tyrosinase (TYR) (Agaricus bisporus, UniProt C7FF04); experiment: Kinetic analysis of TYR; assay type: biochemical; conditions: Lineweaver-Burk plot
tyrosinase (TYR) [2] = molecular target: T1, tyrosinase (TYR); experiment: Fluorescence quenching titration of TYR; assay type: binding
tyrosinase (TYR) [3] = molecular target: T1, tyrosinase (TYR); experiment: ANS fluorescence assay; assay type: binding; conditions: 6f 60 µM (533 nm at 0 µM)
tyrosinase (TYR) [4] = molecular target: T1, tyrosinase (TYR); experiment: UV spectra measurement of TYR with inhibitor; assay type: binding
tyrosinase (TYR) [5] = molecular target: T1, tyrosinase (TYR); experiment: CD spectroscopy of TYR secondary structure; assay type: binding; conditions: molar ratio 1:6
HEK-293 cells = experiment: CCK-8 cell viability assay; assay type: cell-based, human; conditions: in words
Method in brief: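 Log-phase HEK-293 cells were seeded at 1 × 10^5 cells/well and held at 37 °C for 24 h. They were then exposed for 24 h to test compound at 4, 12, 36 or 108 µM, prepared in PBS. Wells were washed twice with PBS, and medium containing 10 % CCK-8 was added. Absorbance at 450 nm was read after 2 h.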

T1 sequence (C7FF04 1-392): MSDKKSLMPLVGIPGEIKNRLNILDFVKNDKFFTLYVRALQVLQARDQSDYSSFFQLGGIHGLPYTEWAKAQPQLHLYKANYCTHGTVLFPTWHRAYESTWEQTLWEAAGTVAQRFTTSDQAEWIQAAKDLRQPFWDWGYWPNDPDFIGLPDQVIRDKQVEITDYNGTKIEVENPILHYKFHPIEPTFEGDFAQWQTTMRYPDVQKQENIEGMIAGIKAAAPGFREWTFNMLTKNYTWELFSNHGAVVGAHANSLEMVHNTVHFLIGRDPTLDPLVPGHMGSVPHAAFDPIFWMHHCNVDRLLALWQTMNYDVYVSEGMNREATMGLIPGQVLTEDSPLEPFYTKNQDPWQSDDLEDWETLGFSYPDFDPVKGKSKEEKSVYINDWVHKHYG

inhibition type (tyrosinase (TYR) [1]): mixed-type inhibitor
quenching constant Kq (tyrosinase (TYR) [2]; Stern-Volmer plot): 3.95 × 10^12 L/mol S^-1
number of binding sites n (tyrosinase (TYR) [2]; double reciprocal equation): 1.12
mode of action on TYR (quenching type) (tyrosinase (TYR) [2]; multispectral experiments): static quenching
maximum emission wavelength of ANS-TYR fluorescence (tyrosinase (TYR) [3]): 500 nm
α-Helix content of TYR (tyrosinase (TYR) [5]): 32.50%
β-Turn content of TYR (tyrosinase (TYR) [5]): 17.20%
β-sheet content of TYR (tyrosinase (TYR) [5]): 17.50%
Structure (SMILES): CCCc1cc(=O)oc2cc(OCc3cc(=O)c(O)co3)ccc12 [Compound 6f]
effect on the UV absorption peak of TYR at 280 nm (tyrosinase (TYR) [4]): significantly reduced the absorption peak of TYR at 280 nm
cytotoxicity (HEK-293 cells): low cytotoxicity
